Reference: ChEMBL document CHEMBL1914423, “New imidazo[2,1-b]thiazole derivatives: synthesis, in vitro anticancer evaluation, and in silico studies” (Eur J Med Chem, 2011)

Tested on: SF-295
Assay: Anticancer activity against human SF295 cells assessed as cell growth at 10^-5 M after 48 hrs by SRB assay
Format: functional
Settings: SF-295, 48 h, read-out: Activity

Compound	growth at 10 µM
O=C(NCCNc1nccc(-c2c(-c3cccc(O)c3)nc3sccn23)n1)c1cc(C(F)(F)F)cc(C(F)(F)F)c1	97.1%

Tested on: SK-MEL-28
Assay: Anticancer activity against human SK-MEL-28 cells assessed as cell growth at 10^-5 M after 48 hrs by SRB assay
Format: functional
Settings: SK-MEL-28, 48 h, read-out: Activity

Compound	growth at 10 µM
O=C(NCCNc1nccc(-c2c(-c3cccc(O)c3)nc3sccn23)n1)c1cc(C(F)(F)F)cc(C(F)(F)F)c1	61.8%

Tested on: MDA-MB-468
Assay: Anticancer activity against human MDA-MB-468 cells assessed as cell growth at 10^-5 M after 48 hrs by SRB assay
Format: functional
Settings: MDA-MB-468, 48 h, read-out: Activity

Compound	growth at 10 µM
O=C(NCCNc1nccc(-c2c(-c3cccc(O)c3)nc3sccn23)n1)c1cc(C(F)(F)F)cc(C(F)(F)F)c1	101%

Tested on: IGROV-1
Assay: Anticancer activity against human IGROV1 cells assessed as cell growth at 10^-5 M after 48 hrs by SRB assay
Format: functional
Settings: IGROV-1, 48 h, read-out: Activity
Procedure, shortened: (§1)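 NCI-60 single-dose screen at one concentration. Cells grown in RPMI 1640 with 5% FBS and 2 mM L-glutamine, plated at 5000–40,000 cells/well, and pre-incubated 24 h at 37 °C in 5% CO2 before DMSO-dissolved drug was added. Cells fixed with TCA, SRB-stained, absorbance read at 515 nm. Percent growth calculated against time-zero and untreated control plates.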

Compound	growth at 10 µM
O=C(NCCNc1nccc(-c2c(-c3cccc(O)c3)nc3sccn23)n1)c1cc(C(F)(F)F)cc(C(F)(F)F)c1	93%

Tested on: NCI-H460
Assay: Anticancer activity against human NCI-H460 cells assessed as cell growth at 10^-5 M after 48 hrs by SRB assay
Format: functional
Settings: NCI-H460, 48 h, read-out: Activity

Compound	growth at 10 µM
O=C(NCCNc1nccc(-c2c(-c3cccc(O)c3)nc3sccn23)n1)c1cc(C(F)(F)F)cc(C(F)(F)F)c1	107%

Tested on: SR
Assay: Anticancer activity against human SR cells assessed as cell growth at 10^-5 M after 48 hrs by SRB assay
Format: functional
Settings: read-out: Activity
Procedure, shortened: (§2)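 NCI-60 single-dose screen: cells in RPMI 1640 with 5% FBS and 2 mM L-glutamine, plated at 5000–40,000 cells/well by doubling time, and preincubated 24 h at 37 °C. Compound given at one concentration from DMSO stock. Cells TCA-fixed and SRB-stained, absorbance at 515 nm. Percent growth relative to time-zero and untreated controls; inhibition % = 100 − growth %.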

Compound	growth at 10 µM
O=C(NCCNc1nccc(-c2c(-c3cccc(O)c3)nc3sccn23)n1)c1cc(C(F)(F)F)cc(C(F)(F)F)c1	98.2%

Tested on: RXF 393
Assay: Anticancer activity against human RXF393 cells assessed as cell growth at 10^-5 M after 48 hrs by SRB assay
Format: functional
Settings: RXF 393, 48 h, read-out: Activity

Compound	growth at 10 µM
O=C(NCCNc1nccc(-c2c(-c3cccc(O)c3)nc3sccn23)n1)c1cc(C(F)(F)F)cc(C(F)(F)F)c1	107%

Tested on: K562
Assay: Anticancer activity against human K562 cells assessed as cell growth at 10^-5 M after 48 hrs by SRB assay
Format: functional
Settings: K562, 48 h, read-out: Activity
Procedure, shortened: as §1

Compound	growth at 10 µM
O=C(NCCNc1nccc(-c2c(-c3cccc(O)c3)nc3sccn23)n1)c1cc(C(F)(F)F)cc(C(F)(F)F)c1	96.2%

Tested on: SK-MEL-5
Assay: Anticancer activity against human SK-MEL-5 cells assessed as cell growth at 10^-5 M after 48 hrs by SRB assay
Format: functional
Settings: SK-MEL-5, 48 h, read-out: Activity

Compound	growth at 10 µM
O=C(NCCNc1nccc(-c2c(-c3cccc(O)c3)nc3sccn23)n1)c1cc(C(F)(F)F)cc(C(F)(F)F)c1	81.6%

Tested on: NCI/ADR-RES
Assay: Anticancer activity against human NCI/ADR-RES cells assessed as cell growth at 10^-5 M after 48 hrs by SRB assay
Format: functional
Settings: read-out: Activity

Compound	growth at 10 µM
O=C(NCCNc1nccc(-c2c(-c3cccc(O)c3)nc3sccn23)n1)c1cc(C(F)(F)F)cc(C(F)(F)F)c1	108%

Tested on: UACC-257
Assay: Anticancer activity against human UACC257 cells assessed as cell growth at 10^-5 M after 48 hrs by SRB assay
Format: functional
Settings: UACC-257, 48 h, read-out: Activity
Procedure, shortened: as §2

Compound	growth at 10 µM
O=C(NCCNc1nccc(-c2c(-c3cccc(O)c3)nc3sccn23)n1)c1cc(C(F)(F)F)cc(C(F)(F)F)c1	66.5%

Tested on: SN12C
Assay: Anticancer activity against human SN12C cells assessed as cell growth at 10^-5 M after 48 hrs by SRB assay
Format: functional
Settings: read-out: Activity

Compound	growth at 10 µM
O=C(NCCNc1nccc(-c2c(-c3cccc(O)c3)nc3sccn23)n1)c1cc(C(F)(F)F)cc(C(F)(F)F)c1	102%

Tested on: HCC 2998
Assay: Anticancer activity against human HCC2998 cells assessed as cell growth at 10^-5 M after 48 hrs by SRB assay
Format: functional
Settings: HCC 2998, 48 h, read-out: Activity
Procedure, shortened: as §1

Compound	growth at 10 µM
O=C(NCCNc1nccc(-c2c(-c3cccc(O)c3)nc3sccn23)n1)c1cc(C(F)(F)F)cc(C(F)(F)F)c1	129%

Tested on: A549
Assay: Anticancer activity against human A549 cells assessed as cell growth at 10^-5 M after 48 hrs by SRB assay
Format: functional
Settings: A549, 48 h, read-out: Activity
Procedure, shortened: as §1

Compound	growth at 10 µM
O=C(NCCNc1nccc(-c2c(-c3cccc(O)c3)nc3sccn23)n1)c1cc(C(F)(F)F)cc(C(F)(F)F)c1	92.5%

Tested on: HL-60(TB)
Assay: Anticancer activity against human HL-60(TB) cells assessed as cell growth at 10^-5 M after 48 hrs by SRB assay
Format: functional
Settings: HL-60, 48 h, read-out: Activity
Procedure, shortened: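 NCI-60 single-dose screen. Cells in RPMI 1640 with 5% FBS and 2 mM L-glutamine were plated at 5000–40,000 cells/well and preincubated 24 h at 37 °C before one compound concentration. Time-zero plates were TCA-fixed at drug addition. For suspension cells, settled cells were fixed with cold TCA, then SRB-stained and read at 515 nm. Percent growth was calculated from time-zero, control and treated absorbances.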

Compound	growth at 10 µM
O=C(NCCNc1nccc(-c2c(-c3cccc(O)c3)nc3sccn23)n1)c1cc(C(F)(F)F)cc(C(F)(F)F)c1	123%

Tested on: PC-3
Assay: Anticancer activity against human PC3 cells assessed as cell growth at 10^-5 M after 48 hrs by SRB assay
Format: functional
Settings: PC-3, 48 h, read-out: Activity

Compound	growth at 10 µM
O=C(NCCNc1nccc(-c2c(-c3cccc(O)c3)nc3sccn23)n1)c1cc(C(F)(F)F)cc(C(F)(F)F)c1	82.8%

Tested on: MOLT-4
Assay: Anticancer activity against human MOLT4 cells assessed as cell growth at 10^-5 M after 48 hrs by SRB assay
Format: functional
Settings: MOLT-4, 48 h, read-out: Activity

Compound	growth at 10 µM
O=C(NCCNc1nccc(-c2c(-c3cccc(O)c3)nc3sccn23)n1)c1cc(C(F)(F)F)cc(C(F)(F)F)c1	87.7%

Tested on: UACC-62
Assay: Anticancer activity against human UACC62 cells assessed as cell growth at 10^-5 M after 48 hrs by SRB assay
Format: functional
Settings: UACC-62, 48 h, read-out: Activity
Procedure, shortened: as §2

Compound	growth at 10 µM
O=C(NCCNc1nccc(-c2c(-c3cccc(O)c3)nc3sccn23)n1)c1cc(C(F)(F)F)cc(C(F)(F)F)c1	27.5%

Tested on: COLO 205
Assay: Anticancer activity against human COLO205 cells assessed as cell growth at 10^-5 M after 48 hrs by SRB assay
Format: functional
Settings: COLO 205, 48 h, read-out: Activity
Procedure, shortened: as §1

Compound	growth at 10 µM
O=C(NCCNc1nccc(-c2c(-c3cccc(O)c3)nc3sccn23)n1)c1cc(C(F)(F)F)cc(C(F)(F)F)c1	59.8%

Tested on: MDA-MB-435
Assay: Anticancer activity against human MDA-MB-435 cells assessed as cell growth at 10^-5 M after 48 hrs by SRB assay
Format: functional
Settings: MDA-MB-435, 48 h, read-out: Activity

Compound	growth at 10 µM
O=C(NCCNc1nccc(-c2c(-c3cccc(O)c3)nc3sccn23)n1)c1cc(C(F)(F)F)cc(C(F)(F)F)c1	59.2%

Tested on: CAKI-1
Assay: Anticancer activity against human Caki1 cells assessed as cell growth at 10^-5 M after 48 hrs by SRB assay
Format: functional
Settings: CAKI-1, 48 h, read-out: Activity
Procedure, shortened: as §1

Compound	growth at 10 µM
O=C(NCCNc1nccc(-c2c(-c3cccc(O)c3)nc3sccn23)n1)c1cc(C(F)(F)F)cc(C(F)(F)F)c1	96.8%

Tested on: not listed separately
Assay: Antiproliferative activity against human A375P cells after 48 hrs by MTT assay
Format: functional, cell-based
Settings: not given
Procedure, shortened: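 A375P cells in DMEM with 10% FBS at 37 °C, 5% CO2. Seeded at 5×10³ cells/well, held 24 h, then treated with 12-point 3-fold serial dilutions for 48 h. Viability by MTT reduction. IC50 values are means of triplicate experiments.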

Compound	IC50
O=C(NCCNc1nccc(-c2c(-c3cccc(O)c3)nc3sccn23)n1)c1cc(C(F)(F)F)cc(C(F)(F)F)c1	> 10 µM

Tested on: SW-620
Assay: Anticancer activity against human SW620 cells assessed as cell growth at 10^-5 M after 48 hrs by SRB assay
Format: functional
Settings: SW-620, 48 h, read-out: Activity
Procedure, shortened: as §2

Compound	growth at 10 µM
O=C(NCCNc1nccc(-c2c(-c3cccc(O)c3)nc3sccn23)n1)c1cc(C(F)(F)F)cc(C(F)(F)F)c1	117%

Tested on: M14
Assay: Anticancer activity against human M14 cells assessed as cell growth at 10^-5 M after 48 hrs by SRB assay
Format: functional
Settings: M14, 48 h, read-out: Activity
Procedure, shortened: as §1

Compound	growth at 10 µM
O=C(NCCNc1nccc(-c2c(-c3cccc(O)c3)nc3sccn23)n1)c1cc(C(F)(F)F)cc(C(F)(F)F)c1	38.2%

Tested on: SNB-19
Assay: Anticancer activity against human SNB19 cells assessed as cell growth at 10^-5 M after 48 hrs by SRB assay
Format: functional
Settings: SNB-19, 48 h, read-out: Activity

Compound	growth at 10 µM
O=C(NCCNc1nccc(-c2c(-c3cccc(O)c3)nc3sccn23)n1)c1cc(C(F)(F)F)cc(C(F)(F)F)c1	123%

Tested on: OVCAR-4
Assay: Anticancer activity against human OVCAR4 cells assessed as cell growth at 10^-5 M after 48 hrs by SRB assay
Format: functional
Settings: OVCAR-4, 48 h, read-out: Activity

Compound	growth at 10 µM
O=C(NCCNc1nccc(-c2c(-c3cccc(O)c3)nc3sccn23)n1)c1cc(C(F)(F)F)cc(C(F)(F)F)c1	129%
